Measured values taken from PubChem BioAssay AID624060 (Southern Research Specialized Biocontainment Screening …, 2012).

Test system: UPEC UTI89 capsule, orcinol assay OD572
Experiment: inhibitors of UPEC UTI89 surface capsule formation, confirmation, orthogonal assay for bacterial capsule biogenesis inhibitors, orcinol colorimetric, OD572, set 2 (AID 624060)
Settings: at 100 µM; hits give low values
In short: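 Test system – UPEC UTI89 plus ΔkpsM mutant · Doses – one dose, 100 µM · Schedule – hydrolysis 1 h, 80 °C · Signal – orcinol color, OD 572 nm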

**Q.** With `CCOc1ccc(-c2cc(NC(=O)c3c(F)cccc3F)c(C(=O)O)s2)cc1` as the compound, how does the capsule formation read?
**A.** The capsule formation was 21%.
